Drawing on ChEMBL document CHEMBL1125613, “Synthesis, receptor binding, and tissue distribution of 7 alpha- and 11 beta-substituted (17 alpha,20E)- and (17 alpha,20Z)-21-[125I]iodo-19-norpregna-1,3,5(10),20-tetraene-3,17-diols” (J Med Chem, 1991), this text covers Concentration and relative binding affinity (RBA) for 15 molecules.

For the first data set, the species on record is Rattus norvegicus. In words: Biodistribution studied in the adrenals of immature Fischer female rats at 5 hour. It is filed as ADME, organism-based, Adrenal gland. The following applies: in vivo. The procedure, abridged: (§1)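 Immature female Fischer rats (24 days old, 55–60 g), unanesthetized in retention cages, given 3 μCi (111 kBq) nca 125I-labeled steroid in 200 μL via lateral tail vein. Vehicle was 9% ethanol in saline with 1% Tween-80, filtered 0.22 μm. Killed at 5 h under ether; tissues KCl-washed, blotted, weighed, gamma-counted; % ID/g, average of 4–5 rats, % CV.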
On to `C[C@@H]1Cc2cc(O)ccc2[C@H]2CC[C@@]3(C)[C@@H](CC[C@@]3(O)/C=C\[125I])[C@H]12`, for which the Concentration was 0.88%.

The target in a further data set is Estrogen receptor (Mus musculus) (UniProt O08537+P19785). In words: Relative binding affinity for murine cytoplasmic estrogen receptor as displacement of [3H]estradiol. It is filed as protein assay.
Sequence of Estrogen receptor (Mus musculus) (O08537 whole entry, looked up): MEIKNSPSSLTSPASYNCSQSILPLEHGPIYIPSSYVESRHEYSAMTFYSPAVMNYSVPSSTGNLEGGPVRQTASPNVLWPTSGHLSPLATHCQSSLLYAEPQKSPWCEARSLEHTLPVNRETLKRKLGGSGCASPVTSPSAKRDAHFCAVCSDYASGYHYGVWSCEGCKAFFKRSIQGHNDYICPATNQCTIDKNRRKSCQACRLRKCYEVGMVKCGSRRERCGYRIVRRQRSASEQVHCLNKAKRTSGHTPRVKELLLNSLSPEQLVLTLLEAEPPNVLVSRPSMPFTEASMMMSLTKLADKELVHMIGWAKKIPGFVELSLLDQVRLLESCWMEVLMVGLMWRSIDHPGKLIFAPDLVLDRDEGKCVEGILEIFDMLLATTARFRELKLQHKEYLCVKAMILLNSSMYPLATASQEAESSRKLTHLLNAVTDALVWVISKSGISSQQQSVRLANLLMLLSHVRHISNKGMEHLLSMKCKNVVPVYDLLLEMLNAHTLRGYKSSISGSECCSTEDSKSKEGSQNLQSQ
Sequence of Estrogen receptor (Mus musculus) (P19785 whole entry, looked up): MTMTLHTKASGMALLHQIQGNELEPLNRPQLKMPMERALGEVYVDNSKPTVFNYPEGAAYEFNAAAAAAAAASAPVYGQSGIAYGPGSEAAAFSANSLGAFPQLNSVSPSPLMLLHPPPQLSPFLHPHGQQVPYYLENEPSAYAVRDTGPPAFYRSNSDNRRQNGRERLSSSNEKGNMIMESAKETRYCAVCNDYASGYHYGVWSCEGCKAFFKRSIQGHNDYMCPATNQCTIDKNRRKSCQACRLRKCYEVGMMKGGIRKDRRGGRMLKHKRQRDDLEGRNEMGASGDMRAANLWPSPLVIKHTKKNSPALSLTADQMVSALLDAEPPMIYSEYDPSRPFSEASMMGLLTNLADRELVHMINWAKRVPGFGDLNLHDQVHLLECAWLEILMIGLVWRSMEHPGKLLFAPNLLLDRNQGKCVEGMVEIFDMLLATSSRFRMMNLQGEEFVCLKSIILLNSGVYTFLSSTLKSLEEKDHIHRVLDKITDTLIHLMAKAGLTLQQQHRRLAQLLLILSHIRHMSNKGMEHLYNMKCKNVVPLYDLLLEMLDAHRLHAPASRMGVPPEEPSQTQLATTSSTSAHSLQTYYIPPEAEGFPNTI
Conditions: not given
The procedure, abridged: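 Murine uterine cytoplasmic extract incubated 18 h at 0–4 °C with 20 nM [3H]estradiol, with or without competitor at 2 nM to 20 μM. Concentration for 50% competition of specific binding was read from the curve. RBA = 100 × ratio of estradiol to competitor concentration at 50% competition. Mean of three experiments.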
Background: In a radioligand displacement assay an active substance lowers the binding of a labelled ligand.
As for `C#C[C@]1(O)CC[C@H]2[C@@H]3CCc4cc(O)ccc4[C@H]3[C@@H](OCC)C[C@@]21C`, the relative binding affinity (RBA) came out at 21. Consider `C=C[C@]1(O)CC[C@H]2[C@@H]3CCc4cc(O)ccc4[C@H]3[C@@H](OC)C[C@@]21C`, for which the relative binding affinity (RBA) amounted to 13.5.

In the case of `CO[C@H]1C[C@@]2(C)[C@@H](CC[C@@]2(O)/C=C/I)[C@@H]2CCc3cc(O)ccc3[C@H]21`, the relative binding affinity (RBA) worked out at 27.7. Still for that read-out and setting: the figure for `C[C@@H]1Cc2cc(O)ccc2[C@H]2CC[C@@]3(C)[C@@H](CC[C@@]3(O)/C=C/I)[C@H]12` is 43.2. In turn, `C=C[C@]1(O)CC[C@H]2[C@@H]3[C@H](C)Cc4cc(O)ccc4[C@H]3CC[C@@]21C` gave a relative binding affinity (RBA) of 58.1. Molecule `C#C[C@]1(O)CC[C@H]2[C@@H]3CCc4cc(O)ccc4[C@H]3[C@@H](OC)C[C@@]21C` yielded a relative binding affinity (RBA) of 15.3. For `C[C@@H]1Cc2cc(O)ccc2[C@H]2CC[C@@]3(C)[C@@H](CC[C@@]3(O)/C=C\I)[C@H]12`, the relative binding affinity (RBA) is 44.9. Take `CO[C@H]1C[C@@]2(C)[C@@H](CC[C@@]2(O)/C=C\I)[C@@H]2CCc3cc(O)ccc3[C@H]21`: the relative binding affinity (RBA) came to 32. Same read-out and setting: the figure for `CCO[C@H]1C[C@@]2(C)[C@@H](CC[C@@]2(O)/C=C\I)[C@@H]2CCc3cc(O)ccc3[C@H]21` is 30.8; for `C#C[C@]1(O)CC[C@H]2[C@@H]3[C@H](C)Cc4cc(O)ccc4[C@H]3CC[C@@]21C` it is 73.1; for `C[C@]12CC[C@@H]3c4ccc(O)cc4CC[C@H]3[C@@H]1CC[C@@]2(O)/C=C\I` it is 46.7.

Regarding `CCO[C@H]1C[C@@]2(C)[C@@H](CC[C@@]2(O)/C=C/I)[C@@H]2CCc3cc(O)ccc3[C@H]21`, the relative binding affinity (RBA) was determined as 21.6.

As for `C[C@]12CC[C@@H]3c4ccc(O)cc4CC[C@H]3[C@@H]1CC[C@@]2(O)/C=C/I`, the relative binding affinity (RBA) is 32.8.

The species entered for the next data set is Rattus norvegicus. Kind of data set: Biodistribution studied in the ovaries of immature Fischer female rats at 5 hour. It is filed as ADME, organism-based, Female gonad. The following applies: in vivo. The procedure, abridged: as §1
As to `C[C@@H]1Cc2cc(O)ccc2[C@H]2CC[C@@]3(C)[C@@H](CC[C@@]3(O)/C=C/[125I])[C@H]12`, the Concentration turned out to be 2.91%.
